Results published in ChEMBL document CHEMBL2069216, “Discovery of novel 2-aminopyridine-3-carboxamides as c-Met kinase inhibitors” (Bioorg Med Chem, 2012).
One block for each molecule: values may come before it. The source made the active and inactive calls. The calls are words filed in the database; no cut-off is given here.

Experiments:
[1] = Antiproliferative activity against human EBC1 cells expressing elevated levels of constitutively active c-Met after 72 hrs by SRB assay; format: functional, cell-based; settings: EBC-1, 72 h
Procedure, shortened: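 Cells seeded in 96-well plates, exposed the next day to a range of compound concentrations and cultured 72 h. Fixed with cold 10% TCA at 4 °C for 1 h, stained with 0.4% SRB in 1% acetic acid at room temperature, washed with 1% acetic acid, dye solubilized in 10 mM Tris base. OD read at 515 nm.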

[2] = molecular target: T1, Hepatocyte growth factor receptor (Homo sapiens, UniProt P08581); assay: Inhibition of c-Met at 10 uM incubated for 60 mins by spectrophotometry
T1 sequence (P08581 whole entry): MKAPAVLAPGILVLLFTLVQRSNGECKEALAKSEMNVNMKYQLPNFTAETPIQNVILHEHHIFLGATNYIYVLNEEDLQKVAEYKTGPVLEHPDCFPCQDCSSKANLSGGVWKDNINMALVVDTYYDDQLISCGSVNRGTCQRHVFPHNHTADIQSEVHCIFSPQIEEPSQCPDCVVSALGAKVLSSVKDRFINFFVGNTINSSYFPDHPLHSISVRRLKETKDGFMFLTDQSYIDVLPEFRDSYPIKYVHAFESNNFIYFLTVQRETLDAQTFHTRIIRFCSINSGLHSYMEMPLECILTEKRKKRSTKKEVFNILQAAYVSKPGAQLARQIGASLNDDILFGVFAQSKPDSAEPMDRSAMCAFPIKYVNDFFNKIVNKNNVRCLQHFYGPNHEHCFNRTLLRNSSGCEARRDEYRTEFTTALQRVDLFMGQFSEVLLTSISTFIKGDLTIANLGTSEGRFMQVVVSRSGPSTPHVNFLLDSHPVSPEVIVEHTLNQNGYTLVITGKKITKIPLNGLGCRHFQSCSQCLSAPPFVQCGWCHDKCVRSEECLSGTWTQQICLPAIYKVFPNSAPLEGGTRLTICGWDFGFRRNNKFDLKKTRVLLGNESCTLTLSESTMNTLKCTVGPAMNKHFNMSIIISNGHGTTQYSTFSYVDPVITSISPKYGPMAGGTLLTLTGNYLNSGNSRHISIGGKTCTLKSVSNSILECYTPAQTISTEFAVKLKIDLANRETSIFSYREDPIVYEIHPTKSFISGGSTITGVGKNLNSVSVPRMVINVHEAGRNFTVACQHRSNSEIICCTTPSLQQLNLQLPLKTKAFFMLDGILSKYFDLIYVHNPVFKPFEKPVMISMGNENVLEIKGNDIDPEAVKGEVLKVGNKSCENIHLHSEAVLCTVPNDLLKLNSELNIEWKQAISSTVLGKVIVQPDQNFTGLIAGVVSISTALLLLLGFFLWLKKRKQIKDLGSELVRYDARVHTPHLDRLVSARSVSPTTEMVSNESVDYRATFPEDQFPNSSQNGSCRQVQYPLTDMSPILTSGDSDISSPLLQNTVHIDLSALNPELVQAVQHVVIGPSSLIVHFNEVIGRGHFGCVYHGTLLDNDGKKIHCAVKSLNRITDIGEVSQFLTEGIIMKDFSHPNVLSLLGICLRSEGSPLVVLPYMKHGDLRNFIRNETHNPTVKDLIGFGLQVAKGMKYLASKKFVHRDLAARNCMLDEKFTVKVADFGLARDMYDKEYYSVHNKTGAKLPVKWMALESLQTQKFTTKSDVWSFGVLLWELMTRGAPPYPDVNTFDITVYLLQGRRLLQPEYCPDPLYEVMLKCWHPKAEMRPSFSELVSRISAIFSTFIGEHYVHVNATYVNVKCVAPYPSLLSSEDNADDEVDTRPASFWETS
Procedure, shortened: (§1)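 Compounds in 1% DMSO; reaction started by adding purified kinase, 60 min at 37 °C. PY99 antibody, then HRP anti-mouse IgG; o-phenylenediamine/H2O2 read at 490 nm. Inhibition % = [1-(A490/A490 control)]×100; IC50 from inhibition curves.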

[3] = molecular target: T1, Hepatocyte growth factor receptor; assay: Inhibition of c-Met incubated for 60 mins at spectrophotometry
[4] = molecular target: T1, Hepatocyte growth factor receptor; assay: Inhibition of c-Met at 1 uM incubated for 60 mins by spectrophotometry; procedure, shortened: as §1
[5] = molecular target: Vascular endothelial growth factor receptor 2 (Homo sapiens, UniProt P35968); assay: Inhibition of KDR; procedure, shortened: as §1
Vascular endothelial growth factor receptor 2, sequence (P35968 whole entry): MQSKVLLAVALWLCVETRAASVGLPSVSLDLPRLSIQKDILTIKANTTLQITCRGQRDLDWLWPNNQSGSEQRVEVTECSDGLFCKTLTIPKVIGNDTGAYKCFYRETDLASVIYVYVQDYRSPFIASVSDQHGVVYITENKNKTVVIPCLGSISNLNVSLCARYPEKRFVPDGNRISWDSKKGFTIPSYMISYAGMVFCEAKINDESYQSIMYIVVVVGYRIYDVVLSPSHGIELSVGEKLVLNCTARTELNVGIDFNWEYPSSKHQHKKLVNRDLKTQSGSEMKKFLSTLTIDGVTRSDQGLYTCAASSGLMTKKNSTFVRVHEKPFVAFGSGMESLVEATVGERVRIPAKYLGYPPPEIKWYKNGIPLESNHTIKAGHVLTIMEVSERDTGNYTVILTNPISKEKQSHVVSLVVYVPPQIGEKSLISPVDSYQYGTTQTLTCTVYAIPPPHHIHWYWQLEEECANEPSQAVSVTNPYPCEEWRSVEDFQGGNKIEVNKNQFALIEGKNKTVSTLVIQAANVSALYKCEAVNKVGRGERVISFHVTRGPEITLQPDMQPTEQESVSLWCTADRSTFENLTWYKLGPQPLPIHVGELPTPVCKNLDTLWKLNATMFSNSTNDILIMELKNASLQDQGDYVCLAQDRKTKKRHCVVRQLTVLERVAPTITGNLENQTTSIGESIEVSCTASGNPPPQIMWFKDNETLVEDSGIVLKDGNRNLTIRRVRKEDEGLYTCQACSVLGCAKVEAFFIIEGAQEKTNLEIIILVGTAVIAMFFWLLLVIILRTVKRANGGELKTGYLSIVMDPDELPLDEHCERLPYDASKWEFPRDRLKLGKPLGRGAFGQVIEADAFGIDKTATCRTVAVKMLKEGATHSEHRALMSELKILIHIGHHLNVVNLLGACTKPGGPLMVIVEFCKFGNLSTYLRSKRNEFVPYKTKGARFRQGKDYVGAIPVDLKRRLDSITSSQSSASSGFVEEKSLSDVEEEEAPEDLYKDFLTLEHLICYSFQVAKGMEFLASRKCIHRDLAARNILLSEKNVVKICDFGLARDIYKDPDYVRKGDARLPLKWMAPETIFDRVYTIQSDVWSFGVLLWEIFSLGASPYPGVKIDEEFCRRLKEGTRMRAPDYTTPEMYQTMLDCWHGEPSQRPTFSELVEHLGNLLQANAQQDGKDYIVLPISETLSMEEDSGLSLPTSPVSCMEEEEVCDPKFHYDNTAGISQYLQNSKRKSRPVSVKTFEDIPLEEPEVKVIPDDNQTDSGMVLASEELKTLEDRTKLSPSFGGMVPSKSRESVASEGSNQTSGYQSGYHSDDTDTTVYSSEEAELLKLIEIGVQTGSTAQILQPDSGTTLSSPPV

[6] = molecular target: Vascular endothelial growth factor receptor 1 (Homo sapiens, UniProt P17948); assay: Inhibition of FLT1; procedure, shortened: as §1
[7] = molecular target: Fibroblast growth factor receptor 1 (Homo sapiens, UniProt P11362); assay: Inhibition of FGFR1; procedure, shortened: as §1
[8] = molecular target: Epidermal growth factor receptor (Homo sapiens, UniProt P00533); assay: Inhibition of EGFR; procedure, shortened: as §1
[9] = molecular target: Receptor tyrosine-protein kinase erbB-2 (Homo sapiens, UniProt P04626); assay: Inhibition of ERBB2; procedure, shortened: as §1
[10] = molecular target: T1, Hepatocyte growth factor receptor; assay: Inhibition of c-Met-mediated AKT phosphorylation in human EBC1 cells at 0.1 to 10 uM incubated for 4 hrs by Western blot; format: cell-based
Procedure, shortened: (§2)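 EBC-1 cells grown to exponential phase and treated with compound for 4 h at 37 °C. Lysed in 1× SDS sample buffer, resolved on 10% SDS-PAGE, transferred to nitrocellulose. Probed for phospho-c-Met/c-Met, phospho-ERK1/2/ERK1/2, phospho-AKT/AKT and GAPDH, then HRP anti-rabbit or anti-mouse IgG.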

[11] = molecular target: Receptor tyrosine-protein kinase erbB-4 (Homo sapiens, UniProt Q15303); assay: Inhibition of ERBB4; procedure, shortened: as §1
[12] = molecular target: T1, Hepatocyte growth factor receptor; assay: Inhibition of c-Met-mediated ERK1/2 phosphorylation in human EBC1 cells at 0.1 to 10 uM incubated for 4 hrs by Western blot; format: cell-based; procedure, shortened: as §2
[13] = molecular target: T2, Tyrosine-protein kinase Mer (Homo sapiens, UniProt Q12866); assay: Inhibition of Mer; procedure, shortened: as §1
T2 sequence (Q12866 whole entry): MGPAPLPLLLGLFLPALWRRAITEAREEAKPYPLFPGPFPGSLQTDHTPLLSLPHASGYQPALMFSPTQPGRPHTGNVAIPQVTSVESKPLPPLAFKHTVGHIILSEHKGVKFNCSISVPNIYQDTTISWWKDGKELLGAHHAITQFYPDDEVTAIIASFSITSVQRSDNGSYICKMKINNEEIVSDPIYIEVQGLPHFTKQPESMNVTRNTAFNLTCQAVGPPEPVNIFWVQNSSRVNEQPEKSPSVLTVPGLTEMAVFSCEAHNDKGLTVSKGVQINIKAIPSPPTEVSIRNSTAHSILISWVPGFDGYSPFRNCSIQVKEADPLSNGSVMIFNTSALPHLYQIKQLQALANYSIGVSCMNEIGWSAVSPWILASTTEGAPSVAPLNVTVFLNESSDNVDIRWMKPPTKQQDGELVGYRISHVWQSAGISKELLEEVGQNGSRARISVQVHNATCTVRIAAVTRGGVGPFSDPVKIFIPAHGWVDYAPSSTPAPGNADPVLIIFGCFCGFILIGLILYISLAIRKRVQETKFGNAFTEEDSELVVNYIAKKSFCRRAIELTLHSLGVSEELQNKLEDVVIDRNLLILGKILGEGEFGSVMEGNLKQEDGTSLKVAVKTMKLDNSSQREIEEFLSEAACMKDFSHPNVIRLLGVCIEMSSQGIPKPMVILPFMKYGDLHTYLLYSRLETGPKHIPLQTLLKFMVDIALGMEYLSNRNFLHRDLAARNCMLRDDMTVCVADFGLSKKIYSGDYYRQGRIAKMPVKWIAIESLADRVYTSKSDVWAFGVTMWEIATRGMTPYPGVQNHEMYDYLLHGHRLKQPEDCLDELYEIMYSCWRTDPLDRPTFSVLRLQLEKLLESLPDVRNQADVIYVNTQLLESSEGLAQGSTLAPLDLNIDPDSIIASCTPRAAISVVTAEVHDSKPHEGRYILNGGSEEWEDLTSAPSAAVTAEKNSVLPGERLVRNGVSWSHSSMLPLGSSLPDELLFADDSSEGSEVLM

[14] = molecular target: Macrophage-stimulating protein receptor (Homo sapiens, UniProt Q04912); assay: Inhibition of Ron; procedure, shortened: as §1
Macrophage-stimulating protein receptor, sequence (Q04912 25-304 limits assumed): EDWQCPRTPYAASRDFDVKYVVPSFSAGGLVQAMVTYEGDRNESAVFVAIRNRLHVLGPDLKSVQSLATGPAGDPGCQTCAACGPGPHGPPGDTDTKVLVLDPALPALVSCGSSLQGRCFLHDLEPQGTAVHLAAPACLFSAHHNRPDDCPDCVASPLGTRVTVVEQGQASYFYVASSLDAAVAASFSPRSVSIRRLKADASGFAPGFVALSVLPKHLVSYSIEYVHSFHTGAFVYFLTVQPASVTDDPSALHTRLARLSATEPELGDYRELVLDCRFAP
Macrophage-stimulating protein receptor, sequence (Q04912 310-1400 limits assumed): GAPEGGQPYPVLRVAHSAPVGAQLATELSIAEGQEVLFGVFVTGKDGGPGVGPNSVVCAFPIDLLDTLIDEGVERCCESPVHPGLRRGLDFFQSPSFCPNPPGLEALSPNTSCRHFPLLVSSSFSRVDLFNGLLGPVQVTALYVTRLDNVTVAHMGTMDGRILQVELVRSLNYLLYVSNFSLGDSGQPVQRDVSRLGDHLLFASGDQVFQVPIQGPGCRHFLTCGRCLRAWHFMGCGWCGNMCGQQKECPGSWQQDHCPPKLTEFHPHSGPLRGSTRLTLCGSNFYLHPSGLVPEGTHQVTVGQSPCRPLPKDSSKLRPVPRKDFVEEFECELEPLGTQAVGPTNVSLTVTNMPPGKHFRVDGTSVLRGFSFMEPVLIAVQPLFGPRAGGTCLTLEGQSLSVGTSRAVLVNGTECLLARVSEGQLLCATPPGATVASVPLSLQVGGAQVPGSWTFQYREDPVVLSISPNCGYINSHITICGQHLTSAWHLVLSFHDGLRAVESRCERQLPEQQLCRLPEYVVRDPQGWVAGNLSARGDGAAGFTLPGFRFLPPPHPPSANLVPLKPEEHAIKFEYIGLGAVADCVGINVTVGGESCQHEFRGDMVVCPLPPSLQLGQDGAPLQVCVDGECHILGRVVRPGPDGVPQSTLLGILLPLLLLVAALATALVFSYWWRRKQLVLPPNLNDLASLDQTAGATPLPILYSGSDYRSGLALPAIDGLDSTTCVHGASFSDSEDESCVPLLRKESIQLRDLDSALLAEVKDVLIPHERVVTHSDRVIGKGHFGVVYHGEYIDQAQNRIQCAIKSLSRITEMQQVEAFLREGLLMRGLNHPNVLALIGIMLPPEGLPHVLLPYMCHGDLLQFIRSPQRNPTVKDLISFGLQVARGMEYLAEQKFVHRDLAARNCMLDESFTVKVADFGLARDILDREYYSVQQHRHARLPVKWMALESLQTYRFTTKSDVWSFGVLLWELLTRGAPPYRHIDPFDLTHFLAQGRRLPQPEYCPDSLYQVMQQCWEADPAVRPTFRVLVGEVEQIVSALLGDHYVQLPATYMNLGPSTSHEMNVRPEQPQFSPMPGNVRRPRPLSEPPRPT

[15] = molecular target: Tyrosine-protein kinase ABL1 (Homo sapiens, UniProt P00519); assay: Inhibition of ABL; procedure, shortened: as §1
[16] = molecular target: T1, Hepatocyte growth factor receptor; assay: Inhibition of c-Met phosphorylation in human EBC1 cells incubated for 4 hrs by Western blot; format: cell-based; procedure, shortened: as §2
[17] = molecular target: T3, Tyrosine-protein kinase receptor UFO (Homo sapiens, UniProt P30530); assay: Inhibition of Axl; procedure, shortened: as §1
T3 sequence (P30530 whole entry): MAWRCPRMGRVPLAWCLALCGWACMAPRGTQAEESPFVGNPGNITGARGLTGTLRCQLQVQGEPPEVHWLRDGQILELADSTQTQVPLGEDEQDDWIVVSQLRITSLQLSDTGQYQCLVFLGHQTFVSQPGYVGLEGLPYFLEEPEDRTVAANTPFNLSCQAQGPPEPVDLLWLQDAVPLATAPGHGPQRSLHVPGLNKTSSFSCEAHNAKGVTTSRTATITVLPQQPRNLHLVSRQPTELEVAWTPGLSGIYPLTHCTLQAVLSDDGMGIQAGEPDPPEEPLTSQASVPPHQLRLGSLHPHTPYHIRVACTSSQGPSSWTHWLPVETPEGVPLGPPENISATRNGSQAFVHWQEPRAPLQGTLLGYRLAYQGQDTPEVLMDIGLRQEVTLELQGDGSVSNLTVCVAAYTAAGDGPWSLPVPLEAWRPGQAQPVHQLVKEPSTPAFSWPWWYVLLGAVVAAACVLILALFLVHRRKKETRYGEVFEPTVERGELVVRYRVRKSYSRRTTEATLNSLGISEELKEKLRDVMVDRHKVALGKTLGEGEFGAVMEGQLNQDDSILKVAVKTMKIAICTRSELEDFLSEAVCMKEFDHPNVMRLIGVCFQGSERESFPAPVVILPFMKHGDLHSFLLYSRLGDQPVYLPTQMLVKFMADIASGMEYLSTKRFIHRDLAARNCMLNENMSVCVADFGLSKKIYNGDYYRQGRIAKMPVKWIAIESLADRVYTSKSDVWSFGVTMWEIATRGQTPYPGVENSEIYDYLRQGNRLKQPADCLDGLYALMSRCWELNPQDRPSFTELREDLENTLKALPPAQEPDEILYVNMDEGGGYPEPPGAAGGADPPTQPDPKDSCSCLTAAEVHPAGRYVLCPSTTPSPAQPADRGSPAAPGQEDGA

[18] = molecular target: Ephrin type-A receptor 2 (Homo sapiens, UniProt P29317); assay: Inhibition of EPHA2; procedure, shortened: as §1
Ephrin type-A receptor 2, sequence (P29317 whole entry): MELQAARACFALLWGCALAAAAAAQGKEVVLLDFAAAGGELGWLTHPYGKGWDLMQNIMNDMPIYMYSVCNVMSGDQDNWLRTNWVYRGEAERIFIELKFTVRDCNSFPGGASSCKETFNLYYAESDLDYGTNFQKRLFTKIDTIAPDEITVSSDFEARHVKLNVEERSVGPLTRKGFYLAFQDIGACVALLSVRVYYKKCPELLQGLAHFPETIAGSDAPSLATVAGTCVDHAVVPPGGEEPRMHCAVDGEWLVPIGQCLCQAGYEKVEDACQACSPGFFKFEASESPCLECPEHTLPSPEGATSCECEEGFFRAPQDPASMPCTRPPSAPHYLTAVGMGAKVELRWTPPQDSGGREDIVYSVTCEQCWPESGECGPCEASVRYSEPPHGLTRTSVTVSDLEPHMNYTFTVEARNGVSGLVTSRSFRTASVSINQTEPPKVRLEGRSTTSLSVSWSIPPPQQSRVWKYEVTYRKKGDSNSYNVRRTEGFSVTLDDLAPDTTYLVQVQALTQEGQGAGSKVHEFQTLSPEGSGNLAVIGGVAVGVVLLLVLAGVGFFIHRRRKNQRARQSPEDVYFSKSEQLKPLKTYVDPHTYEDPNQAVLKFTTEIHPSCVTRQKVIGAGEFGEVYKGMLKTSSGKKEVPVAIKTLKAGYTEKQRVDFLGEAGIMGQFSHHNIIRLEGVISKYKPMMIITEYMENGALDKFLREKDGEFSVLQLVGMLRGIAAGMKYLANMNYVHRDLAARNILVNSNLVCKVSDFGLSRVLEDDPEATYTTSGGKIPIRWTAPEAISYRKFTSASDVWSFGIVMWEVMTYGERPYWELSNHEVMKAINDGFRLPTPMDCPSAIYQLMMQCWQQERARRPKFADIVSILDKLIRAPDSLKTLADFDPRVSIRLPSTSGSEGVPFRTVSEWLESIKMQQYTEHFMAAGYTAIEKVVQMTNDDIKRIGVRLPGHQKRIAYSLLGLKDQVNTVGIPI

[19] = molecular target: T4, Tyrosine-protein kinase receptor TYRO3 (Homo sapiens, UniProt Q06418); assay: Inhibition of TYRO3; procedure, shortened: as §1
T4 sequence (Q06418 whole entry): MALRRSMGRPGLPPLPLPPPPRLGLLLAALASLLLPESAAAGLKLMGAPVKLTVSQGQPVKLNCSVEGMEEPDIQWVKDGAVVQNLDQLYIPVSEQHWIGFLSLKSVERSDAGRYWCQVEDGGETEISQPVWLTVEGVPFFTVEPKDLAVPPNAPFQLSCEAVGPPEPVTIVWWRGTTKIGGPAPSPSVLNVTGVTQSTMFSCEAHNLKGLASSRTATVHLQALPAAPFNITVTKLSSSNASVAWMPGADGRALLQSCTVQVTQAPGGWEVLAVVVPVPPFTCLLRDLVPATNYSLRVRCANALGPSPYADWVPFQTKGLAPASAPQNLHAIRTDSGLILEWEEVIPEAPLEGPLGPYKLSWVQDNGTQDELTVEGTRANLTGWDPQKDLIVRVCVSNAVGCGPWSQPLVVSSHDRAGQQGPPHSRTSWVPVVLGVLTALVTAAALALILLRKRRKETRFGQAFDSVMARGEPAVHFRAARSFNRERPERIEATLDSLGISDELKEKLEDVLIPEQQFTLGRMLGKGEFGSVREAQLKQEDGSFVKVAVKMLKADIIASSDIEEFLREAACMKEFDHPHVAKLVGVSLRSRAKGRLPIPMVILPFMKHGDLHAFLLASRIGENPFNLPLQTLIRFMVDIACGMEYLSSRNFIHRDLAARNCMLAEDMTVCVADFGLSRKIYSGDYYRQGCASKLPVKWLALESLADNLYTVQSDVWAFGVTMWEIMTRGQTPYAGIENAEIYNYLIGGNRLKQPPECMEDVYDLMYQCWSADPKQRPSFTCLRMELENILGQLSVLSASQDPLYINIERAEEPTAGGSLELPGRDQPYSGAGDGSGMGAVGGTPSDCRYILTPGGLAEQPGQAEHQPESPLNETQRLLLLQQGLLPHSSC

[20] = molecular target: Platelet-derived growth factor receptor (Homo sapiens, UniProt P09619+P16234); assay: Inhibition of PDGFR; format: protein-complex assay; procedure, shortened: as §1

Compound: C[C@@H](Oc1cc(-c2cnn(C3CCNCC3)c2)cnc1N)c1c(Cl)ccc(F)c1Cl [CRIZOTINIB]
IC50 [1]: 0.053 µM

Compound: CC(NC(=O)c1cc(-c2ccc3c(c2)CC(=O)N3)cnc1N)c1c(Cl)ccc(F)c1Cl (stereo not given)
IC50 [1]: 17.8 µM

inhibition [2]: 28.9%
Compound: CC(c1c(Cl)ccc(F)c1Cl)n1cnc2ncc(-c3cnn(C4CCN(C(=O)OC(C)(C)C)CC4)c3)cc2c1=O (stereo not given)

Compound: CC(NC(=O)c1cc(-c2cnn(C)c2)cnc1N)c1c(Cl)ccc(F)c1Cl (stereo not given)
IC50 [1]: > 50 µM

IC50 [3]: 0.099 µM
Compound: CC(NC(=O)c1cc(-c2cnn(C3CCOCC3)c2)cnc1N)c1c(Cl)ccc(F)c1Cl (racemic)
IC50 [1]: 3.49 µM

inhibition [4]: 27.6%
Compound: C[C@@H](NC(=O)c1cc(-c2cnn(C3CCOCC3)c2)cnc1N)c1c(Cl)ccc(F)c1Cl

inhibition [4]: 13.1%
Compound: CN(Cc1c(F)ccc(Cl)c1Cl)C(=O)c1cc(-c2cnn(C)c2)cnc1N

Compound: Cn1cc(-c2cnc(N)c(C(=O)NCc3ccc(F)c(F)c3)c2)cn1
IC50 [1]: 14.6 µM

Compound: CC(NC(=O)c1cc(-c2cnn(C3CCNCC3)c2)cnc1N)c1c(Cl)ccc(F)c1Cl (stereo not given)
IC50 [1]: 1.46 µM

inhibition [4]: 18.1%
Compound: CN(Cc1c(F)ccc(F)c1Cl)C(=O)c1cc(-c2cnn(C)c2)cnc1N

Compound: Cn1cc(-c2cnc(N)c(C(=O)NCc3c(F)ccc(F)c3Cl)c2)cn1
IC50 [1]: 6.9 µM

Compound: Cn1cc(-c2cnc(N)c(C(=O)NCc3c(F)ccc(Cl)c3Cl)c2)cn1
IC50 [1]: 12.7 µM

Compound: Cn1cc(-c2cnc(N)c(C(=O)NCc3cc(F)ccc3F)c2)cn1
IC50 [1]: 15 µM

Compound: CC(NC(=O)c1cc(-c2ccc(OCC(=O)N3CCOCC3)cc2)cnc1N)c1c(Cl)ccc(F)c1Cl (stereo not given)
IC50 [1]: 6.05 µM

inhibition [2]: 34.1%
Compound: CC(c1c(Cl)ccc(F)c1Cl)n1cnc2ncc(-c3cnn(C4CCNCC4)c3)cc2c1=O (stereo not given)

IC50 [5]: > 10 µM
IC50 [6]: 8.16 µM
IC50 [7]: 3.48 µM
IC50 [8]: > 10 µM
IC50 [3]: 0.022 µM
IC50 [9]: > 10 µM
inhibition [10]: Active
IC50 [11]: > 10 µM
inhibition [12]: Active
IC50 [13]: > 10 µM
IC50 [14]: 8.26 µM
IC50 [15]: 4.99 µM
inhibition [16]: Dose-dependent effect
IC50 [17]: > 10 µM
IC50 [18]: 6.18 µM
IC50 [19]: > 10 µM
IC50 [20]: > 10 µM
Compound: C[C@H](NC(=O)c1cc(-c2cnn(C3CCOCC3)c2)cnc1N)c1c(Cl)ccc(F)c1Cl
IC50 [1]: 1.22 µM

inhibition [4]: 10.9%
Compound: CN(Cc1c(F)ccc(Cl)c1F)C(=O)c1cc(-c2cnn(C)c2)cnc1N
